Test results: ChEMBL document CHEMBL3621045, “Structural Insights Lead to a Negamycin Analogue with Improved Antimicrobial Activity against Gram-Negative Pathogens” (ACS Med Chem Lett, 2015)
Values after ≈ are worked out from the molar mass of the structure shown.

Legend:
Pseudomonas aeruginosa [1] = experiment: Antibacterial activity against Pseudomonas aeruginosa PAO1; format: functional
Acinetobacter baumannii = experiment: Antibacterial activity against Acinetobacter baumannii ARC 3495; format: functional
Klebsiella pneumoniae = experiment: Antibacterial activity against Klebsiella pneumoniae ATCC 700603; format: functional
Escherichia coli [2] = experiment: microbe, parasite or virus in culture; conditions: ATCC 25922
Escherichia coli [3] = experiment: Inhibition of transcription-translation process in Escherichia coli; format: functional
Pseudomonas aeruginosa [4] = experiment: Antibacterial activity against mexABCDXY-deficient Pseudomonas aeruginosa PAO1; format: functional
Escherichia coli [5] = experiment: microbe, parasite or virus in culture; conditions: ATCC 25922; remark: listed apart in the source
Pseudomonas aeruginosa [6] = experiment: Ratio of MIC for Pseudomonas aeruginosa PAO1 to MIC for mexABCDXY-deficient Pseudomonas aeruginosa PAO1; format: functional
Method in brief: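 MICs in μg/mL were determined for P. aeruginosa PAO1 and its isogenic efflux-pump knockout strain. Analogues were tested up to their highest soluble concentrations. The value is the parent-strain MIC divided by the knockout-strain MIC.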

Molecule | MIC (Pseudomonas aeruginosa [1]) [µg/mL] | MIC (Acinetobacter baumannii) [µg/mL] | MIC (Klebsiella pneumoniae) [µg/mL] | MIC (Escherichia coli [2]) [µg/mL] | IC50 (Escherichia coli [3]; Escherichia coli) [µM] | MIC (Pseudomonas aeruginosa [4]) [µg/mL] | MIC (Escherichia coli [5]) [µg/mL] | IC50 (Escherichia coli [3]) [µM] | Ratio (Pseudomonas aeruginosa [6])
CN(CC(=O)O)NC(=O)C[C@H](N)[C@H](O)[C@@H](O)CN | > 256 | > 256 | > 256 | > 256 | 43 |  |  |  | 
GENTAMICIN [listing 1 of 2 here] | 1 | > 64 | 8 |  |  | 0.13 |  |  | 
CCN(CC(=O)O)NC(=O)C[C@H](N)C[C@@H](O)CN | 128 (≈ 488 µM) | 256 (≈ 976 µM) | 128 (≈ 488 µM) | 256 (≈ 976 µM) | 7.4 |  |  |  | 
CCNC[C@H](O)C[C@@H](N)CC(=O)NN(C)CC(=O)O | 512 (≈ 1850 µM) | 64 (≈ 232 µM) | 64 (≈ 232 µM) | 64 (≈ 232 µM) | 0.5 |  |  |  | 
CN(CC(=O)O)NC(=O)C[C@H](N)C[C@@H](O)CNCCC(N)=O | > 256 | > 256 | > 256 | > 256 | 4 | > 256 | 256 (≈ 802 µM) |  | 
CN(CC(=O)O)NC(=O)C[C@H](N)C[C@H](F)CN | > 512 | > 512 | > 512 | > 512 | 26 |  |  |  | 
CN(CC(=O)O)N(C)C(=O)C[C@H](N)C[C@@H](O)CN | > 256 | > 256 | > 256 | > 256 | > 100 |  |  |  | 
CN(CC(=O)O)NC(=O)C[C@H](N)C[C@@H](O)CN [NEGAMYCIN] | 32 (≈ 129 µM) | 16 (≈ 64.4 µM) | 32 (≈ 129 µM) | 16 (≈ 64.4 µM) | 1.7 | 16 (≈ 64.4 µM) | 16 (≈ 64.4 µM) |  | 
CN(CC(=O)O)NC(=O)C[C@H](N)C[C@@H](O)CNCCO | 512 (≈ 1750 µM) | 64 (≈ 219 µM) | 64 (≈ 219 µM) | 64 (≈ 219 µM) | 0.63 | 128 (≈ 438 µM) | 128 (≈ 438 µM) |  | 
CC(CCN)NC[C@H](O)C[C@@H](N)CC(=O)NN(C)CC(=O)O (stereo partly drawn) | 32 (≈ 100 µM) | 8 (≈ 25 µM) | 8 (≈ 25 µM) | 16 (≈ 50.1 µM) | 0.44 | 32 (≈ 100 µM) | 16 (≈ 50.1 µM) |  | 
CNCCCNC[C@H](O)C[C@@H](N)CC(=O)NN(C)CC(=O)O | 256 (≈ 801 µM) | 64 (≈ 200 µM) | 64 (≈ 200 µM) | 256 (≈ 801 µM) | 5.8 | 256 (≈ 801 µM) | 256 (≈ 801 µM) |  | 
CN(CC(=O)O)NC(=O)C[C@H](N)C[C@@H](O)CNC[C@@H](O)CN | 256 (≈ 797 µM) | 128 (≈ 398 µM) | 64 (≈ 199 µM) | 256 (≈ 797 µM) | 2.5 | 128 (≈ 398 µM) | 64 (≈ 199 µM) |  | 
CN(C)CCCNC[C@H](O)C[C@@H](N)CC(=O)NN(C)CC(=O)O | > 256 | 256 (≈ 768 µM) | 256 (≈ 768 µM) | > 256 | 15 | > 256 | > 256 |  | 
NC[C@H](O)C[C@@H](N)CC(=O)NOCC(=O)O | > 256 | > 256 | > 256 | > 256 | > 100 |  |  |  | 
GENTAMICIN [listing 2 of 2 here] |  |  |  |  |  |  |  | 0.4 | 
COCCNC[C@H](O)C[C@@H](N)CC(=O)NN(C)CC(=O)O | > 256 | 256 (≈ 836 µM) | 128 (≈ 418 µM) | > 256 | 5.3 | > 256 | 128 (≈ 418 µM) |  | 
CN(CC(=O)O)NC(=O)C[C@H](N)C[C@@H](O)CNCCCO | > 1020 | 256 (≈ 836 µM) | 512 (≈ 1670 µM) | 512 (≈ 1670 µM) | 11 | 1020 (≈ 3340 µM) | 128 (≈ 418 µM) |  | 
CN(CC(=O)O)NC(=O)C[C@H](N)C[C@@H](O)CNCCCNC(=N)N | 512 (≈ 1470 µM) | 64 (≈ 184 µM) | 128 (≈ 368 µM) | 512 (≈ 1470 µM) | 1.7 | 256 (≈ 737 µM) | 256 (≈ 737 µM) |  | 
CN(CC(=O)O)NC(=O)C[C@@H](N)C[C@@H](O)CNCCCN | 128 (≈ 419 µM) | 32 (≈ 105 µM) | 64 (≈ 210 µM) | 128 (≈ 419 µM) | 2.8 | 128 (≈ 419 µM) | 128 (≈ 419 µM) |  | 
CN(CC(=O)O)NC(=O)C[C@H](N)C[C@@H](F)CN | 128 (≈ 511 µM) | 128 (≈ 511 µM) | 64 (≈ 256 µM) | 64 (≈ 256 µM) | 2.9 |  |  |  | 
CN(CC(=O)O)NC(=O)C[C@H](N)[C@@H](O)[C@@H](O)CN | > 64 | 64 (≈ 242 µM) | > 64 | > 64 | 3.2 |  |  |  | 
CC(CN)CNC[C@H](O)C[C@@H](N)CC(=O)NN(C)CC(=O)O (stereo partly drawn) | 32 (≈ 100 µM) | 16 (≈ 50.1 µM) | 16 (≈ 50.1 µM) | 32 (≈ 100 µM) | 1.1 | 16 (≈ 50.1 µM) | 16 (≈ 50.1 µM) |  | 
CC(N)CCNC[C@H](O)C[C@@H](N)CC(=O)NN(C)CC(=O)O (stereo partly drawn) | 128 (≈ 401 µM) | 64 (≈ 200 µM) | 64 (≈ 200 µM) | 64 (≈ 200 µM) | 3.4 | 64 (≈ 200 µM) | 64 (≈ 200 µM) |  | 

Molecule | MIC (Pseudomonas aeruginosa [1]) [µg/mL] | MIC (Acinetobacter baumannii) [µg/mL] | MIC (Klebsiella pneumoniae) [µg/mL] | MIC (Escherichia coli [2]) [µg/mL] | IC50 (Escherichia coli [3]; Escherichia coli) [µM] | MIC (Pseudomonas aeruginosa [4]) [µg/mL] | MIC (Escherichia coli [5]) [µg/mL] | IC50 (Escherichia coli [3]) [µM] | Ratio (Pseudomonas aeruginosa [6])
CC(=O)NCCCNC[C@H](O)C[C@@H](N)CC(=O)NN(C)CC(=O)O | > 512 | > 512 | > 512 | > 512 | 19 | > 512 | > 512 |  | 
CN(CC(=O)O)NC(=O)C[C@H](N)C[C@@H](O)CNCC(F)CN (stereo partly drawn) | 256 (≈ 792 µM) | 256 (≈ 792 µM) | 128 (≈ 396 µM) | 256 (≈ 792 µM) | 3.6 | 128 (≈ 396 µM) | 128 (≈ 396 µM) |  | 
CN(CC(=O)O)NC(=O)C[C@H](N)C[C@@H](O)CNC(CCN)c1ccccc1 (stereo partly drawn) | > 256 | > 256 | 64 (≈ 168 µM) | 256 (≈ 671 µM) | 2.3 | 32 (≈ 83.9 µM) | 128 (≈ 336 µM) |  | 
CN(CC(=O)O)NC(=O)C[C@H](N)C[C@@H](O)CNC[C@H](O)CN | 128 (≈ 398 µM) | 32 (≈ 99.6 µM) | 64 (≈ 199 µM) | 64 (≈ 199 µM) | 0.73 | 64 (≈ 199 µM) | 32 (≈ 99.6 µM) |  | 
CN(CC(=O)O)NC(=O)C[C@@H](N)C[C@H](O)CN | 256 (≈ 1030 µM) | 128 (≈ 516 µM) | 256 (≈ 1030 µM) | 512 (≈ 2060 µM) | 12 |  |  |  | 
CN(CC(=O)O)NC(=O)C[C@H](N)C[C@H](O)CN | > 1020 | 512 (≈ 2060 µM) | 1020 (≈ 4120 µM) | 1020 (≈ 4120 µM) | 51 |  |  |  | 
CN(CC(=O)O)NC(=O)C[C@H](N)C[C@@H](O)[C@H](N)CO | > 512 | > 512 | > 512 | > 512 | 78 |  |  |  | 
CN(CC(=O)O)NC(=O)C[C@H](N)C[C@@H](O)CNCC1CNC1 | 256 (≈ 807 µM) | 128 (≈ 403 µM) | 64 (≈ 202 µM) | 256 (≈ 807 µM) | 3.9 | 128 (≈ 403 µM) | 128 (≈ 403 µM) |  | 
CN(CC(=O)O)NC(=O)C[C@@H](N)C[C@@H](O)CN | > 256 | 256 (≈ 1030 µM) | 256 (≈ 1030 µM) | > 256 | 13 |  |  |  | 
CN(CC(=O)O)NC(=O)C[C@H](N)CCCN | 128 (≈ 551 µM) | 128 (≈ 551 µM) | 128 (≈ 551 µM) | 128 (≈ 551 µM) | 3.3 |  |  |  | 
CC(C(=O)NN(C)CC(=O)O)[C@H](N)C[C@@H](O)CN (stereo partly drawn) | ≥ 256 | 128 (≈ 488 µM) | ≥ 256 | 128 (≈ 488 µM) | 12 |  |  |  | 
CN(CC(=O)O)NC(=O)C[C@H](N)C[C@@H](O)CNCc1ccccn1 | > 256 | > 256 | > 256 | > 256 | 11 | > 256 | 256 (≈ 754 µM) |  | 
CN(CC(=O)O)NC(=O)C[C@H](N)C[C@@H](O)CNCCCN | 16 (≈ 52.4 µM) | 4 (≈ 13.1 µM) | 4 (≈ 13.1 µM) | 8 (≈ 26.2 µM) | 0.34 | 8 (≈ 26.2 µM) | 16 (≈ 52.4 µM) |  | 
CN(CC(=O)O)NC(=O)C[C@H](N)C[C@@H](O)CNCCF | > 256 | 128 (≈ 435 µM) | 64 (≈ 217 µM) | 64 (≈ 217 µM) | 2.3 | 256 (≈ 870 µM) | 128 (≈ 435 µM) |  | 
CN(C)[C@@H]1C(O)=C(C(N)=O)C(=O)[C@@]2(O)C(O)=C3C(=O)c4c(O)cccc4[C@@](C)(O)[C@H]3C[C@@H]12 [TETRACYCLINE] | 32 (≈ 72 µM) | > 64 | 16 (≈ 36 µM) | 1 (≈ 2.25 µM) | 1.4 | 0.25 (≈ 0.563 µM) | 0.5 (≈ 1.13 µM) |  | 128
CN(CC(=O)O)NC(=O)C[C@H](N)C[C@@H](O)CNCc1ccccc1 | > 256 | > 256 | 128 (≈ 378 µM) | 128 (≈ 378 µM) | 1 |  |  |  | 
CN(CC(=O)O)NC(=O)C[C@H](N)C[C@@H](O)CNCC(N)CN (stereo partly drawn) | 128 (≈ 400 µM) | 32 (≈ 99.9 µM) | 64 (≈ 200 µM) | 128 (≈ 400 µM) | 10 | 128 (≈ 400 µM) | 128 (≈ 400 µM) |  | 
NC[C@H](O)C[C@@H](N)CC(=O)NNCC(=O)O | > 64 | > 64 | > 64 | > 64 | 34 |  |  |  | 
CN(CC(=O)O)NC(=O)C[C@H](N)C[C@@H](O)[C@@H](N)CO | > 128 | 128 (≈ 460 µM) | > 128 | > 128 | 7.3 |  |  |  | 
CN(CC(=O)O)NC(=O)C[C@H](N)C[C@@H](O)CNCC1CCNC1 (stereo partly drawn) | 256 (≈ 772 µM) | 64 (≈ 193 µM) | 128 (≈ 386 µM) | 256 (≈ 772 µM) | 3.3 | 128 (≈ 386 µM) | 256 (≈ 772 µM) |  | 
CN(CC(=O)O)NC(=O)C[C@H](N)C[C@@H](O)CNCCN | 128 (≈ 439 µM) | 64 (≈ 220 µM) | 32 (≈ 110 µM) | 64 (≈ 220 µM) | 2.1 | 64 (≈ 220 µM) | 64 (≈ 220 µM) |  | 
CN(CC(=O)O)NC(=O)C[C@H](N)C[C@@H](O)CNCCCCN | 128 (≈ 401 µM) | 16 (≈ 50.1 µM) | 16 (≈ 50.1 µM) | 32 (≈ 100 µM) | 0.74 | 64 (≈ 200 µM) | 32 (≈ 100 µM) |  | 
